The source made the active and inactive calls. The calls are words filed in the database; no cut-off is given here.
Experiments:
Rattus norvegicus [1] = assay: AUC (0 to infinity) in Sprague-Dawley rat at 30 mg/kg, iv by LC-MS/MS analysis; format: ADME, organism-based; set-up: dose 30 mg/kg, time infinity, route intravenous; conditions: in vivo
Outline: (§1)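 Male Sprague-Dawley rats (220-350 g) given a single dose, IV 30 mg/kg or PO 150 mg/kg. Heparinized blood sampled at 2 min-8 h (IV) or 5 min-12 h (PO). Plasma protein-precipitated with acetonitrile/MeOH containing buspirone internal standard. Drug quantified by LC/MS-MS, parameters from non-compartmental analysis. n = 5 per curve.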

[2] = Drug metabolism in rat plasma assessed as (1aR,2S,5aR,6aR,9aR,9bS)-2,5a-Dimethyl-9-methyleneoctahydro-2H-oxireno[2',3':4,4a]naphtho[2,3-b]furan-8(9H)-one formation after 12 hrs by LC-MS/MS analysis; format: ADME, cell-free
Outline: (§2)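 Compound solution (1 mM stock) added 1:100 into blank plasma and incubated at 37 °C for up to 12 h. Aliquots quenched in acetonitrile/MeOH with buspirone internal standard and centrifuged. Parent compound and released products quantified by LC/MS-MS.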

[3] = target: T1, Transforming growth factor beta-1 proprotein/Mothers against decapentaplegic homolog 3 (Mus musculus) (UniProt P04202+Q8BUN5); assay: Inhibition of TGF-beta1/smad3 signaling pathway in mouse NIH/3T3 cell extract assessed as decrease in Smad3 phosphorylation at 10 uM after 30 mins by Western blot analysis; format: protein assay
Rattus norvegicus [4] = assay: AUC (0 to t) in Sprague-Dawley rat at 150 mg/kg, po by LC-MS/MS analysis; format: ADME, organism-based; conditions: in vivo; outline: as §1
[5] = Half life in Sprague-Dawley rat at 150 mg/kg, po by LC-MS/MS analysis; format: ADME, organism-based; conditions: in vivo; outline: as §1
[6] = Tmax in Sprague-Dawley rat at 30 mg/kg, iv by LC-MS/MS analysis; format: ADME, organism-based; conditions: in vivo; outline: as §1
[7] = target: T2, Transforming growth factor beta-1 proprotein/Mothers against decapentaplegic homolog 3 (Homo sapiens) (UniProt P84022+P01137); assay: Inhibition of TGF-beta1/smad3 signaling pathway in human HFL cells assessed as decrease in Col1 protein expression level at 10 uM after 24 hrs by Western blot analysis; format: cell-based
Outline: (§3)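 HFL1 human lung fibroblasts given TGF-β1 (5 ng/mL) with or without compound at 10 µM: 24 h for α-SMA (cell lysate) and collagen I (medium), 30 min for p-Smad3. RIPA lysis with phosphatase inhibitor, then Western blot. Band density normalized to β-actin. n=3.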

[8] = target: T2, Transforming growth factor beta-1 proprotein/Mothers against decapentaplegic homolog 3 (Homo sapiens); assay: Inhibition of TGF-beta1/smad3 signaling pathway in human HFL cells assessed as decrease in smad3 phosphorylation at 10 uM after 30 mins by Western blot analysis; format: cell-based; outline: as §3
Mus musculus [9] = assay: Toxicity in C57/BL6 mouse assessed as mouse survival at 2 g/kg administered orally via gavage daily as single dose for 7 days; format: organism-based; conditions: in vivo, po, 2000 mg/kg, 168 h
Outline: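 C57BL/6 mice, 20-22 g, dosed by oral gavage once daily at 2 g/kg for 7 days, n = 10; survival recorded.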

[10] = target: T1, Transforming growth factor beta-1 proprotein/Mothers against decapentaplegic homolog 3 (Mus musculus); assay: Inhibition of TGF-beta1/smad3 signaling pathway in mouse NIH/3T3 cells after 18 hrs by CAGA-luciferase reporter gene assay; format: cell-based
Mus musculus [11] = assay: In vivo inhibition of TGF-beta1/smad3 signaling pathway in bleomycin-induced pulmonary fibrosis in C57BL/6 mouse model assessed as decrease in smad3 phosphorylation in lung tissue at 100 mg/kg, po qd administered from day 7 to 14 by Western blot analysis; format: functional, organism-based
[12] = Oral bioavailability in Sprague-Dawley rat at 150 mg/kg by LC-MS/MS analysis; format: ADME, organism-based; conditions: in vivo; outline: as §1
Mus musculus [13] = assay: Antifibrotic activity in bleomycin-induced pulmonary fibrosis in C57BL/6 mouse model assessed as fibrotic area in lungs at 100 mg/kg, po qd administered from day 7 to 14 by hematoxylin-eosin staining based fluorescence microscopy; format: functional
Outline: (§4)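 Male C57BL/6 mice (7-8 weeks, n=5/group) given intratracheal bleomycin 2 U/kg under chloral hydrate anaesthesia. Dosing at 100 mg/kg daily from day 7 to day 14, sacrifice at day 14. Left lungs formalin-fixed, paraffin-embedded, 5 µm sections HE-stained. Fibrosis ratio taken as fibrotic-region pixels over total lung pixels.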

[14] = Half life in Sprague-Dawley rat at 30 mg/kg, iv by LC-MS/MS analysis; format: ADME, organism-based; conditions: in vivo; outline: as §1
Mus musculus [15] = assay: In vivo inhibition of TGF-beta1/smad3 signaling pathway in bleomycin-induced pulmonary fibrosis in C57BL/6 mouse model assessed as decrease in Col1 level in lung tissue at 100 mg/kg, po qd administered from day 7 to 14 by immunohistochemical analysis; format: functional, organism-based
Outline: (§5)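 Lungs from bleomycin-challenged C57BL/6 mice (2 U/kg intratracheal; 100 mg/kg daily, days 7-14) were paraffin-embedded and dewaxed. Citrate (0.01 M) microwave antigen retrieval, then 5% serum block. Primary antibodies overnight at 4 °C: α-SMA 1:200, collagen I 1:100, p-Smad3 1:50. Secondary antibody 1 h at room temperature, then hematoxylin counterstain and microscopy.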

Mus musculus [16] = assay: In vivo inhibition of TGF-beta1/smad3 signaling pathway in bleomycin-induced pulmonary fibrosis in C57BL/6 mouse model assessed as decrease in smad3 phosphorylation level in lung tissue at 100 mg/kg, po qd administered from day 7 to 14 by immunohistochemical analysis; format: functional, organism-based; outline: as §5
[17] = target: T2, Transforming growth factor beta-1 proprotein/Mothers against decapentaplegic homolog 3 (Homo sapiens); assay: Inhibition of TGF-beta1/smad3 signaling pathway in human HFL cell extract assessed as decrease in alpha-SMA protein expression at 10 uM after 24 hrs by Western blot analysis; outline: as §3
Mus musculus [18] = assay: Antifibrotic activity in bleomycin-induced pulmonary fibrosis in C57BL/6 mouse model assessed as decrease in collagen content in lung at 100 mg/kg, po qd administered from day 7 to 14 by spectrophotometric method; format: functional, organism-based
Outline: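 Bleomycin model as above: 2 U/kg intratracheal in male C57BL/6 mice, 100 mg/kg daily from day 7 to day 14. Right lungs collected at day 14, dried and acid-hydrolysed, filtered, and pH adjusted to 6.5-8.0. Hydroxyproline then measured by chloramine-T spectrophotometry.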

Rattus norvegicus [19] = assay: AUC (0 to t) in Sprague-Dawley rat at 30 mg/kg, iv by LC-MS/MS analysis; format: ADME, organism-based; conditions: in vivo; outline: as §1
Mus musculus [20] = assay: Toxicity in C57/BL6 mouse assessed as appearance of systemic symptoms at 2 g/kg administered orally via gavage daily as single dose for 30 days; format: organism-based; conditions: in vivo, po, 2000 mg/kg, 720 h
Outline: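 C57BL/6 mice given compound by oral gavage at 2 g/kg once daily for 30 days (n=10) and observed for systemic symptoms and deaths.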

Mus musculus [21] = assay: In vivo inhibition of TGF-beta1/smad3 signaling pathway in bleomycin-induced pulmonary fibrosis in C57BL/6 mouse model assessed as decrease in alpha-SMA level in lung tissue at 100 mg/kg, po qd administered from day 7 to 14 by immunohistochemical analysis; format: functional, organism-based; outline: as §5
Rattus norvegicus [22] = assay: AUC (0 to infinity) in Sprague-Dawley rat at 150 mg/kg, po by LC-MS/MS analysis; format: ADME, organism-based; set-up: dose 150 mg/kg, time infinity, route oral; conditions: in vivo; outline: as §1
[23] = Cmax in Sprague-Dawley rat at 150 mg/kg, po by LC-MS/MS analysis; format: ADME, organism-based; set-up: dose 150 mg/kg, route oral; conditions: in vivo; outline: as §1
Mus musculus [24] = assay: In vivo inhibition of TGF-beta1/smad3 signaling pathway in bleomycin-induced pulmonary fibrosis in C57BL/6 mouse model assessed as decrease in Col1 protein expression level in lung tissue at 100 mg/kg, po qd administered from day 7 to 14 by Western blot analysis; format: functional, organism-based
[25] = Cmax in Sprague-Dawley rat at 30 mg/kg, iv by LC-MS/MS analysis; format: ADME, organism-based; set-up: dose 30 mg/kg, route intravenous; conditions: in vivo; outline: as §1
Mus musculus [26] = assay: Antifibrotic activity in bleomycin-induced pulmonary fibrosis in C57BL/6 mouse model assessed as decrease in ECM production at 100 mg/kg, po qd administered from day 7 to 14 by hematoxylin-eosin staining based fluorescence microscopy; format: functional, organism-based; outline: as §4
[27] = target: T1, Transforming growth factor beta-1 proprotein/Mothers against decapentaplegic homolog 3 (Mus musculus); assay: Inhibition of TGF-beta1/smad3 signaling pathway in mouse NIH/3T3 cell extract assessed as decrease in alpha-SMA protein expression at 10 uM after 24 hrs by Western blot analysis
[28] = Tmax in Sprague-Dawley rat at 150 mg/kg, po by LC-MS/MS analysis; format: ADME, organism-based; conditions: in vivo; outline: as §1
[29] = Stability in rat plasma assessed as parent compound remaining after 3 hrs by LC-MS/MS analysis; format: ADME, cell-free; conditions: read-out: Stability; outline: as §2
[30] = target: T1, Transforming growth factor beta-1 proprotein/Mothers against decapentaplegic homolog 3 (Mus musculus); assay: Inhibition of TGF-beta1/smad3 signaling pathway in mouse NIH/3T3 cells assessed as decrease in ECM production at 10 uM after 24 hrs; format: cell-based
Mus musculus [31] = assay: Toxicity in C57/BL6 mouse assessed as mouse survival at 1 to 5 g/kg administered orally via gavage as single dose; format: organism-based; conditions: in vivo, po
Outline: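 Male-unspecified C57BL/6 mice, 20-22 g; single oral gavage dose at 1, 2, 3, 4 and 5 g/kg, n = 10; survival recorded.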

[32] = Drug metabolism in rat plasma assessed as (3aR,4aR,5R,6R,8aR,9aR)-6-Hydroxy-8a-methyl-3-methylenedecahydro-2H-spiro[naphtho[2,3-b]furan-5,2'-oxiran]-2-one formation after 12 hrs by LC-MS/MS analysis; format: ADME, cell-free; outline: as §2

T2 sequence (P01137 whole entry, looked up): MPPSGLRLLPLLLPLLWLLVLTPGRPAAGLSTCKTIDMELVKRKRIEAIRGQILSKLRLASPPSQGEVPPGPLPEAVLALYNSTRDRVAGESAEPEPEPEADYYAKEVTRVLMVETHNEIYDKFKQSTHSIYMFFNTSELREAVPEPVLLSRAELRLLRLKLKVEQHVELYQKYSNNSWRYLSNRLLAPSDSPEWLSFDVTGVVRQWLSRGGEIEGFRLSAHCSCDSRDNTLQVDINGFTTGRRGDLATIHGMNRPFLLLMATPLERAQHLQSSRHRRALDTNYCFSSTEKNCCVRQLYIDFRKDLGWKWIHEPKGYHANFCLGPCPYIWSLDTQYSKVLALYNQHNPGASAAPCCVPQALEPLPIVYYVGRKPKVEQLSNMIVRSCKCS
T2 sequence (P84022 whole entry, looked up): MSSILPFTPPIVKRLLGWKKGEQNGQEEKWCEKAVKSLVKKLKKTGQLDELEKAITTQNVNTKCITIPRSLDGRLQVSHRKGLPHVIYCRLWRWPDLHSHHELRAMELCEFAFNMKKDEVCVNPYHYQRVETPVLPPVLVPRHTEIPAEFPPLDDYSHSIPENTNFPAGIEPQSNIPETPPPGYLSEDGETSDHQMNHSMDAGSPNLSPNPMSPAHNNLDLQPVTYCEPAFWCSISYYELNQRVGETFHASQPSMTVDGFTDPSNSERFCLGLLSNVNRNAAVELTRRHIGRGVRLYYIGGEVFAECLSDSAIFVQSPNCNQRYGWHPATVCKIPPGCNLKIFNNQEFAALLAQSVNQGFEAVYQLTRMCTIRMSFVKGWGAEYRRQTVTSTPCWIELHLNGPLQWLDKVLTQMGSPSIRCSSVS
T1 sequence (P04202 279-390 limits assumed): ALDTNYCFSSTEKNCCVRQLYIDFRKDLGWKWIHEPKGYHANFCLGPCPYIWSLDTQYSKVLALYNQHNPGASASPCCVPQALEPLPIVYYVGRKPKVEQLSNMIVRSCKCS
T1 sequence (Q8BUN5 2-425 partner limits assumed): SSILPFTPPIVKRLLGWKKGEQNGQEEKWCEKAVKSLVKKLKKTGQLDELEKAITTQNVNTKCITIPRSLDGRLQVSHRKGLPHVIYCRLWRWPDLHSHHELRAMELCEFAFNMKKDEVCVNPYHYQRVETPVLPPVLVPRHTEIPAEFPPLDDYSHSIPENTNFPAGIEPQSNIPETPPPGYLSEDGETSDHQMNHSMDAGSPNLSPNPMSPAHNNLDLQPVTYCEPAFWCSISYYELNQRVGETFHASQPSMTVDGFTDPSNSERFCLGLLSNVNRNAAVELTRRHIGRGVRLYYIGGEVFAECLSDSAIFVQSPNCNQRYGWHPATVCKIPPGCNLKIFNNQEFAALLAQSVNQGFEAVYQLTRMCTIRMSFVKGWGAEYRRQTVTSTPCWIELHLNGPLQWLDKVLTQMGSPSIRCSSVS

SMILES | AUC (Rattus norvegicus [1]) [ng·h/mL] | inhibition [3] | AUCt (Rattus norvegicus [4]) [ng·h/mL] | half-life [5] [min] | Tmax [6] [min] | inhibition [7] | inhibition [8] | Activity (Mus musculus [9]) | inhibition [10] | inhibition (Mus musculus [11]) | bioavailability [12] [%] | Activity (Mus musculus [13]) [%] | half-life [14] [min] | inhibition (Mus musculus [15]) | inhibition (Mus musculus [16]) | inhibition [17] | Activity (Mus musculus [18]) | AUCt (Rattus norvegicus [19]) [ng·h/mL] | inhibition (Mus musculus [21]) | AUC (Rattus norvegicus [22]) [ng·h/mL] | also measured
C[C@H]1CCC[C@]2(C)C[C@H]3OC(=O)[C@@H](CN(C)C)[C@H]3[C@@H]3O[C@@]132.O=C(O)/C=C/C(=O)O | 10000 | Active | 37600 | 85 | 2 | Active | Active | Non-Toxic | Dose-dependent effect | Active | 75 | 71.8 | 73 | Active | Active | Active | Active | 10000 | Active | 37800 | Drug metabolism [2]: Metabolite_Detected; Activity (Mus musculus [20]): Non-Toxic; Cmax [23]: 18500 ng/mL; inhibition (Mus musculus [24]): Active; Cmax [25]: 17500 ng/mL; Activity (Mus musculus [26]): Active; inhibition [27]: Active; Tmax [28]: 30 min; remaining at 3 h [29]: > 50%; inhibition [30]: Active; Activity (Mus musculus [31]): Non-Toxic
CN(C)C[C@@H]1C(=O)O[C@@H]2C[C@@]3(C)CC[C@@H](O)[C@]4(CO4)[C@@H]3C[C@H]12.O=C(O)/C=C/C(=O)O | 44900 | Active | 171000 | 121 | 17 | Active | Active | Non-Toxic | Dose-dependent effect | Active | 78 | 60.5 | 81 | Active | Active | Active | Active | 43800 | Active | 174000 | Cmax [23]: 62300 ng/mL; Drug metabolism [32]: Metabolite_Detected; inhibition (Mus musculus [24]): Active; Cmax [25]: 22700 ng/mL; Activity (Mus musculus [26]): Active; inhibition [27]: Active; Tmax [28]: 42 min; remaining at 3 h [29]: > 50%; inhibition [30]: Active; Activity (Mus musculus [31]): Non-Toxic

— ChEMBL document CHEMBL4270598, “Synthesis and discovery of a drug candidate for treatment of idiopathic pulmonary fibrosis through inhibition of TGF-β1 pathway” (Eur J Med Chem, 2018)
